NSD2 HMT inh: NSD2 (human) methyltransferase inhibition; O96028; NSD2 peptide methylation, AlphaScreen, 120 min; inhibition, % at 12.5 µM; 310,000 tested, 0.54% active; in the data active means inhibition above about 50%
MLL AF4-AF9 inh: inhibitors of human MLL-AF4/AF9 interaction; P42568; AlphaScreen, biotin-AF4 peptide binding to FLAG-AF9; inhibition, % at 10 µM; 350,000 tested, 0.47% active;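 active means every replicate reaching a set inhibition limit, whatever the replicate mean, cut at about 25% in these data; inconclusive means mean inhibition reaches that limit but some replicates miss it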;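 further: 0% = plate neutral control median and 100% = total signal loss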
Target sequence (P42568 whole entry, looked up): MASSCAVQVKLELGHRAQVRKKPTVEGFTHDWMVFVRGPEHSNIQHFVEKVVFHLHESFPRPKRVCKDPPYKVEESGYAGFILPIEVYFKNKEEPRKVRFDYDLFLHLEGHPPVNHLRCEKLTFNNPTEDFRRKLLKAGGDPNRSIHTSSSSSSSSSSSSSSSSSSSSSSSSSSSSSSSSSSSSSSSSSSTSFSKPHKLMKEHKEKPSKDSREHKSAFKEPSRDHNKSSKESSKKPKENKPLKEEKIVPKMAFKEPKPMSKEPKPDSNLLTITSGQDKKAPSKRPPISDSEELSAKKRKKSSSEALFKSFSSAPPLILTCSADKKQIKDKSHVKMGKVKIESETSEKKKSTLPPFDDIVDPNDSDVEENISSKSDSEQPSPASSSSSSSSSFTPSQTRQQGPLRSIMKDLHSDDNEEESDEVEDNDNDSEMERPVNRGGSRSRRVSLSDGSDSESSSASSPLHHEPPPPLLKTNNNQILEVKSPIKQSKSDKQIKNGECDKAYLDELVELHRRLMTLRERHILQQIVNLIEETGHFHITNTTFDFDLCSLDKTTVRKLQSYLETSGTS
FN deposit inh: fibronectin deposition inhibition; AH1F fibroblasts, Alexa488-fibronectin deposition fluorescence, overnight; inhibition, % at 12.6 µM; 350,000 tested, 0.086% active; AID 743247;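 active means mean inhibition across replicates of 30% or more, regardless of how many single replicates reach that level; inconclusive means mean under 30% yet at least half of replicates reach 30%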;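 further: positive control wells lacked labelled fibronectin entirely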
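Schedule: 1 h cell adhesion before compound, then overnight fibronectin incubation; test system: AH1F fibroblast monolayer depositing Alexa488-labelled fibronectin into matrix; quantity: 10000 AH1F cells per well; probe or stimulus: fluorescent fibronectin at 24 nM final; signal: fluorescence, ex 485 nm, em 525 nm; evaluation: percent inhibition as loss of matrix-bound fibronectin fluorescence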
RAD52 anneal inh: RAD52 (human) annealing inhibition; inhibition, % at 18.7 µM; P43351; 360,000 tested, 0.46% active; recombinant RAD52 DNA annealing, FRET fluorescence;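 active means every replicate showing at least 50% inhibition; inconclusive means mean inhibition at least 50% but not in every replicate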
Glyco luc inh: N-linked glycosylation inhibition. AID 588692. D54 ERlucT glycosylation luciferase reporter, 24 h; percent of 100 nM tunicamycin response. 360,000 tested, 0.23% active. reporter increase, % at 12.5 µM;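 active means mean luciferase reporter signal, scaled so untreated is 0 and the glycosylation-blocking control 100, at or above a set limit in every replicate; inconclusive means mean reaches the limit but not every replicate does; inactive means mean below the limit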;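 further: luciferase carries N-glycosylation sites so blocking glycosylation raises the light; 0% = median of neutral control wells and 100% = median of 100 nM tunicamycin wells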
RAD54 inh: blocks human RAD54 Holliday junction branch migration. Q92698. inhibition, % at 10.4 µM. FAM/BHQ fluorescence. 360,000 tested, 0.14% active. AID 602329;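 active means mean normalized replicate activity at least 40 and at least half of replicates scoring 40 or more; inconclusive means only one of the two criteria met; inactive means mean below 40 and under half of replicates reaching 40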;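 further: 0% = median of neutral control wells and 100% = median of positive control wells; inhibitors cause a drop in the FAM fluorescence signal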
DNA binder FP: binds DNA, flagging false RAD52 inhibitor hits; shares compounds with RAD52 anneal inh; Salmon sperm DNA/acridine orange FP displacement, DNA binding; AC50, µM; 1,000 tested, 8% active; AID 652128;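 active means fitted half-maximal concentration for signal loss at or below twice the highest dose tested, in every separate run, actives reach about 64 µM in these data; inconclusive means runs disagree, or flat partial signal loss, or poor fit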
Numbers without * were called inactive; i = inactive; u = inconclusive; x = no result shown. An excerpt weighted towards active compounds, which were near 1.2% of everything screened.

SMILES	NSD2 HMT inh	MLL AF4-AF9 inh	FN deposit inh	RAD52 anneal inh	Glyco luc inh	RAD54 inh	DNA binder FP
CN1CCN(c2ccc(CNC(=O)c3cccc4c(-c5ccc(F)c(F)c5)coc34)cc2)CC1	11.3	x	x	x	-9.6	16.3	x
C[C@@H]1CN([C@@H](C)CO)C(=O)Cc2cc(NS(=O)(=O)c3cccs3)ccc2O[C@H]1CN(C)C	x	-0.8	x	-0.6	x	3.8	x
COc1ccccc1S(=O)(=O)N1C[C@H](O)COC[C@H]2O[C@H](CC(=O)O)CC[C@@H]21	x	-11.3	-7.8	2.1	x	-7.5	x
Cn1c(N=Nc2ccc(N3CCOCC3)cc2)[n+](C)c2ccccc21	19.3	58.0*	1.2	103.4*	-5.4	92.4*	11.3µM*
C[C@@H]1CCCCO[C@@H](CN(C)C(=O)c2ccccc2)[C@@H](C)CN([C@@H](C)CO)C(=O)c2cc(NS(=O)(=O)c3ccc(Cl)cc3)ccc2O1	x	-1.6	-7.9	14.7	x	-0.6	x
Cc1ccccc1Cn1c2ccccc2c2cnn(CC(=O)NCCCN3CCN(C)CC3)c(=O)c21	4.6	14.7	7.6	70.6*	0.7	20.9	i
Cc1ccc(S(=O)(=O)Nc2ccc3c(c2)C(=O)N([C@@H](C)CO)C[C@H](C)[C@H](CN(C)C)OCCCC[C@@H](C)O3)cc1	x	x	1.3	x	x	x	x
CCN1[C@@H]2Cn3c(ccc(-c4cccc(F)c4)c3=O)[C@H]1[C@@H](C(=O)N(C)C)[C@@H]2CO	x	-1.6	x	4.7	x	0.1	x
C[C@@H]1CN([C@H](C)CO)C(=O)c2cc(NS(=O)(=O)c3cn(C)cn3)ccc2O[C@@H](C)CCCCO[C@H]1CN(C)S(=O)(=O)c1cccs1	x	-0.2	-1.9	3.8	x	x	x
COc1ccc2c3c([nH]c2c1)[C@@H](CO)N(Cc1cccnc1)CC31CN(C(=O)c2cccnc2)C1	x	x	x	-18.3	x	x	x
O=C(C[C@H]1C[C@H](C(=O)N2CCOCC2)[C@@]2(CCC3CCCC3)c3[nH]c4cc(-c5ccco5)ccc4c3CCN2C1=O)NCCN1CCOCC1	x	-86.7	x	-23.6	-1.8	7.6	x
CO[C@H]1CN(C)C(=O)c2cc(C#N)ccc2OCC[C@@H]2CC[C@@H](OC)[C@H](CN(C)C(=O)[C@@H]1C)O2	x	-0.3	8.9	-9.4	x	2.0	x
COc1ccc(NC2=C(NC(C)=O)C(=O)c3ccccc3C2=O)cc1	12.8	9.5	-1.1	-1.2	4.5	-14.8	x
NCCCC[C@@H]1NC(=O)c2cc([N+](=O)[O-])cc(I)c2SC[C@@H](C(N)=O)NC(=O)[C@H](CCC(N)=O)NC1=O	x	-1.6	-0.2	-13.5	0.5	-1.5	x
O=C(C[C@H]1CC[C@H]2[C@@H](COC[C@H](O)CN2S(=O)(=O)c2ccccc2)O1)NCc1ccc2c(c1)OCO2	x	11.9	4.1	15.7	x	-10.3	x
CCOc1ccccc1C1N=C(c2ccc(OC)cc2)CC(c2ccccc2O)N1 (centres undefined)	-7.0	4.9	-16.1	-45.5	7.1	x	x
C[C@H](CO)N1C[C@H](C)[C@H](CN(C)Cc2ccncc2)Oc2c(NS(C)(=O)=O)cccc2C1=O	x	-3.1	x	-5.3	x	-6.7	x
CC(C)(C)c1ccc(C(=O)c2c[nH]c(C(=O)O)c2)cc1	-1.7	-0.6	-0.8	-9.9	-10.9	x	x
Cc1cc(-n2c(C)c3c(C)nnc(C)c3c2C)ccc1N	3.2	7.0	4.1	65.9*	x	x	i
C[C@H](O)C#Cc1ccc2c(c1)O[C@H](CN(C)C(=O)c1ccccc1)[C@@H](C)CN([C@H](C)CO)S2(=O)=O	x	-3.8	-6.6	-2.8	x	-6.1	x
Cc1cc(N2CCN(C)CC2)nc2ccc(NC(=S)N3CCN(c4ccc(F)cc4)CC3)cc12	-1.5	-6.9	4.9	-6.4	-4.1	-2.8	x
CN(C)CCN(C(=O)c1ccc(S(=O)(=O)N2CCc3ccccc32)cc1)c1nc2ccc(F)cc2s1	-0.5	2.5	4.4	-18.0	-1.9	-11.7	x
CC1(C)N=C(N)N=C(N)N1c1ccc(CCCCc2ccccc2)cc1	10.5	14.7	-2.6	85.2*	-8.4	29.4	i
Cc1csc(N2CCN(c3cc4c(cc3Cl)nc(-c3ccncc3)n4CCCN3CCCC3)CC2)n1	x	19.2	-14.2	97.7*	-1.8	10.0	i
CC(=O)Nc1ccc(CNc2nc(NC(C)C)nc3cc(-c4ccccc4)sc23)cc1	5.3	0.6	9.3	96.6*	-8.4	-6.8	i
SMILES	NSD2 HMT inh	MLL AF4-AF9 inh	FN deposit inh	RAD52 anneal inh	Glyco luc inh	RAD54 inh	DNA binder FP
Cc1cc(N2CCN(C)CC2)nc2ccc(NC(=S)N3CCCCCC3)cc12	x	5.1	5.7	51.8*	-0.6	18.4	i
COC(=O)C1=CN(Cc2ccc(C)cc2)C=C(C(=O)OC)C1c1cc(OC)c(OC)c(OC)c1	-10.2	-17.4	-0.4	95.2*	1.2	2.2	i
CCN(CC)CCn1c2ccccc2c2nc3ccccc3nc21	14.4	4.3	0.3	88.5*	129.0*	105.7*	i
NCCCC[C@@H]1NC(=O)c2cc([N+](=O)[O-])cc(F)c2NCCCC[C@@H](C(N)=O)NC(=O)[C@H](CCC(N)=O)NC1=O	x	27.1*	0.0	80.4*	3.4	21.7	i
CC[n+]1c(C)cc2c(sc3ccccc32)c1C	2.2	-3.1	x	57.1*	-0.1	x	i
CN1C(=O)c2cc(NC(=O)c3cccc(F)c3)ccc2OC[C@H]2O[C@H](CC(=O)O)CC[C@H]21	x	x	1.4	x	x	-1.7	x
Cc1c(C(=O)Nc2ccc(S(=O)(=O)N(C)C3CCN(C)CC3)cc2)oc2c(Cl)cccc12	2.6	15.5	x	69.5*	-1.1	8.6	i
NC(c1ccccc1)c1csc(Nc2ccc(C(=O)c3ccccc3)cc2)n1 (centres undefined)	-2.7	7.3	-3.1	61.6*	-5.0	-12.2	i
CCN1CCN(Cc2ccc(NC(=O)c3ccc(C)c(NC(=O)c4nccnc4N)c3)cc2C(F)(F)F)CC1	x	17.1	6.4	67.2*	-12.2	11.5	i
CN(C)C(=O)c1ccc(-c2ccc(C3[C@@H]4CN(C(=O)C5CCOCC5)C[C@H]3N4)cc2)cc1 (some centres undefined)	x	-6.3	-10.8	2.4	x	x	x
CO[C@@H]1CN(C)C(=O)c2ccc(NC(=O)Nc3cc(F)ccc3F)cc2OC[C@H](C)N(C)C[C@@H]1C	x	-1.0	-0.1	-46.8	x	3.5	x
CCOc1ccc2nc(N(CCCN(C)C)C(=O)c3ccc(S(=O)(=O)N4CCc5ccccc5C4)cc3)sc2c1	21.3	-2.4	x	59.1*	-5.4	-2.5	i
C[C@@H]1NC(=O)[C@H](CCCN=C(N)N)NC(=O)c2cc([N+](=O)[O-])cc(I)c2NCCC[C@@H](C(N)=O)NC1=O	x	-8.0	-1.9	86.2*	1.4	16.6	i
COc1cccc(-c2cnc3c(c2)C(=O)N([C@@H](C)CO)C[C@@H](C)[C@@H](CN(C)C(C)=O)O3)c1	x	-3.7	-3.8	-3.2	x	1.1	x
Nc1ccn([C@@H]2O[C@H](CNCc3cccc4c3sc3ccccc34)[C@@H](O)[C@H]2O)c(=O)n1	x	-2.0	-1.1	53.6*	3.4	22.3	i
